The test system of the assay is E. coli V3065 expressing H. pylori AddAB, T4 phage, OD growth. Briefly: growth inhibition of T4-infected E. coli expressing H. pylori AddAB, late-stage follow-up, AddAB inhibitor project, absorbance, E. coli V3065, powder samples, round 2 (AID 651942). The gist of the method:
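Test system: E. coli V3065 carrying H. pylori addAB+; Medium: Cation Mueller Hinton broth; Reagent: mutant T4 phage, MOI 0.02; Doses: 10-point threefold series from 118.6 µM; Incubation: 60 min preincubation, 18 h post-infection, 37 °C; Measured by: optical density at 600 nm as bacterial growth measure; Control set: ciprofloxacin reference; Replicates: triplicate.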

The source made the active and inactive calls.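 Rule for the calls: active = inhibitor of the AddAB recombination enzyme whose half-maximal inhibitory concentration is at or below 10 µM; inactive = half-maximal inhibitory concentration above 10 µM.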

As a reminder, the IC50 is the point on the concentration scale where inhibition reaches its midpoint.

For `CCn1cc(C(=O)O)c(=O)c2cnc(N3CCN(C(=S)Nc4ccccc4F)CC3)nc21`, the IC50 is 7.65 µM.
Take `CCn1cc(C(=O)O)c(=O)c2cnc(N3CCN(C(=S)NCc4ccccc4)CC3)nc21`: the IC50 is 29.4 µM (inactive).
`CCn1cc(C(=O)O)c(=O)c2cnc(N3CCN(C(=S)Nc4ccccc4OC)CC3)nc21`: the IC50 is 30.6 µM (inactive).
The value for `CCn1cc(C(=O)O)c(=O)c2cnc(N3CCN(C(=S)NC(=O)c4cccc(C)c4)CC3)nc21` was 19 µM (inactive); that for `CCn1cc(C(=O)O)c(=O)c2cnc(N3CCN(C(=S)Nc4cccc(C(F)(F)F)c4)CC3)nc21` was 1.03 µM; that for `CCn1cc(C(=O)O)c(=O)c2cnc(N3CCN(C(=S)Nc4ccc(Cl)cc4)CC3)nc21` was 6.5 µM.
